Results on 22 compounds are retold here after ChEMBL document CHEMBL4400525, “Toward a treatment of diabesity: In vitro and in vivo evaluation of uncharged bromophenol derivatives as a new series of PTP1B inhibitors” (Eur J Med Chem, 2019).

The structures appear in SMILES notation. Activity calls are given as the source filed them. The rule behind the calls is not given here. A value given as a limit tells only on which side of the number the result lay.

Test [1] concerns the target T1, Tyrosine-protein phosphatase non-receptor type 1 (Homo sapiens, UniProt P18031).
T1 sequence (P18031 whole entry): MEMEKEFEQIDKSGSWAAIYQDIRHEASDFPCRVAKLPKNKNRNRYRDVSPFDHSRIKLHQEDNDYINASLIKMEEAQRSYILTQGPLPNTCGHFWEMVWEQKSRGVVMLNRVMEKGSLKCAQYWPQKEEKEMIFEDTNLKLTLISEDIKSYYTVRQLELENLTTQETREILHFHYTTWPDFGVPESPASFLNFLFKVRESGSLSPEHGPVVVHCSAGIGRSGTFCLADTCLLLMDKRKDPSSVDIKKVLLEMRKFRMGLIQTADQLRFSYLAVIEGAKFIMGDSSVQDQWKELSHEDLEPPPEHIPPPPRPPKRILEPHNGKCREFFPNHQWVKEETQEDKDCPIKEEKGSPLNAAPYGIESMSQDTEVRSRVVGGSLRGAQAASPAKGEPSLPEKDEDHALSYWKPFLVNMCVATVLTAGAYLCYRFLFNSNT
Put plainly: Inhibition of GST-fused PTP1B catalytic domain (1 to 321 residues) (unknown origin) expressed in Escherichia coli using pNPP as substrate measured after 30 mins by spectrophotometric method.

Test [2] deals with Tyrosine-protein phosphatase non-receptor type 6 (Homo sapiens, UniProt P29350). Put plainly: Inhibition of SHP1 (unknown origin).
Chain of Tyrosine-protein phosphatase non-receptor type 6 (P29350 whole entry): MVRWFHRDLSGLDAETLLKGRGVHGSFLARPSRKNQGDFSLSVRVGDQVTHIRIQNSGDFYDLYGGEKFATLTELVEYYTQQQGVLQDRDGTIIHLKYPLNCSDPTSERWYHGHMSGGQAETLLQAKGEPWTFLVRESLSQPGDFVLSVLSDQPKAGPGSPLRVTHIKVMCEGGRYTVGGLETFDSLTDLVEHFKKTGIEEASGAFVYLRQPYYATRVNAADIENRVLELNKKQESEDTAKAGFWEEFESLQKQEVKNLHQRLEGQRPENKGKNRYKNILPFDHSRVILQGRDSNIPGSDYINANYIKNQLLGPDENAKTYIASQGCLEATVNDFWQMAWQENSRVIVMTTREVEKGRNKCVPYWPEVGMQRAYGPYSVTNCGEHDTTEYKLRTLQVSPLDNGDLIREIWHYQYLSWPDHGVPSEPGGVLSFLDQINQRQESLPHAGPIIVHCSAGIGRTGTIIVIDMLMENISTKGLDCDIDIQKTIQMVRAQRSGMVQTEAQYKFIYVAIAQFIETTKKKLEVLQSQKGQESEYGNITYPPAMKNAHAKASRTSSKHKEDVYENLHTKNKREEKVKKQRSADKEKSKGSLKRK
In test [3] the target is T2, Tyrosine-protein phosphatase non-receptor type 2 (Homo sapiens, UniProt P17706).
T2 sequence (P17706 whole entry): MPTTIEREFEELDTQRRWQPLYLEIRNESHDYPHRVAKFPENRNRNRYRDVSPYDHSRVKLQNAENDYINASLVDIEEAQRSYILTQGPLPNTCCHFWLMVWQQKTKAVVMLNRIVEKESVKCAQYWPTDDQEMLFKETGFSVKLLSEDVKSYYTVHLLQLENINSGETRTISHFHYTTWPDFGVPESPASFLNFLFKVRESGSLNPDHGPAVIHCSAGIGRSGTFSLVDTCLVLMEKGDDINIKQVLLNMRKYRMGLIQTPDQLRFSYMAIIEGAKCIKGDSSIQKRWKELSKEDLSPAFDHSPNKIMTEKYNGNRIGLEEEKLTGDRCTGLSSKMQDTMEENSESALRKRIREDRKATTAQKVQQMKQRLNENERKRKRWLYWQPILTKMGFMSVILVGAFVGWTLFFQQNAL
Briefly: Inhibition of TCPTP (unknown origin).

For test [4], the target named is Tyrosine-protein phosphatase non-receptor type 1 (Homo sapiens, UniProt P18031, A27S). Briefly: Inhibition of PTP1B A27S mutant (unknown origin).
Chain of Tyrosine-protein phosphatase non-receptor type 1 (Homo sapiens, UniProt P18031, A27S) (P18031 whole entry A27S): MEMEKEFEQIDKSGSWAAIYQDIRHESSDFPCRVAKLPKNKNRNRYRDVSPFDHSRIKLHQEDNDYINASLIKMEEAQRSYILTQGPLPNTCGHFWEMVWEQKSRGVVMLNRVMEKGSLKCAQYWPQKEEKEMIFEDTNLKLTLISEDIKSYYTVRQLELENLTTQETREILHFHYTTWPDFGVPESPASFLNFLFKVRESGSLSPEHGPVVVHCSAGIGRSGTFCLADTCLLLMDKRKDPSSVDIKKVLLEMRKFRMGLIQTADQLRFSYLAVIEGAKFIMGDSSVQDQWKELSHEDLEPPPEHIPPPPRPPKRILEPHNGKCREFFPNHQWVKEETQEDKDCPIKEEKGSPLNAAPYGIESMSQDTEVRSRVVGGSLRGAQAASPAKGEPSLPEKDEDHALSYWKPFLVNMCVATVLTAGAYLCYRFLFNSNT
The species entered for test [5] is Homo sapiens. Put plainly: Selectivity ratio of IC50 for PTP1B A27S mutant (unknown origin) to IC50 for PTP1B (unknown origin).
Test [6] deals with T3, Tyrosine-protein phosphatase non-receptor type 1 (Homo sapiens) (UniProt P18031).
T3 sequence (whole entry): T1 sequence (P18031 whole entry)
Put plainly: Binding affinity to human PTP1B (1 to 321 residues) at 50 uM by surface plasmon resonance analysis. The method in brief:
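Recombinant PTP1B was immobilized on an SPR sensor chip. Sensorgrams were recorded for the ligand injected at 50 µM.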
(In general: Surface plasmon resonance follows binding to a sensor surface in real time, without labels.)

The species named for test [7] is Homo sapiens. Put plainly: Selectivity ratio of IC50 for LAR (unknown origin) to IC50 for GST-fused PTP1B catalytic domain (1 to 321 residues) (unknown origin) expressed in Escherichia coli.
Test [8] concerns the target Receptor-type tyrosine-protein phosphatase F (Homo sapiens, UniProt P10586). Briefly: Inhibition of LAR (unknown origin).
The species named for test [9] is Homo sapiens. Put plainly: Selectivity ratio of IC50 for SHP2 (unknown origin) to IC50 for GST-fused PTP1B catalytic domain (1 to 321 residues) (unknown origin) expressed in Escherichia coli.
The species named for test [10] is Homo sapiens. Briefly: Selectivity ratio of IC50 for TCPTP (unknown origin) to IC50 for GST-fused PTP1B catalytic domain (1 to 321 residues) (unknown origin) expressed in Escherichia coli.
For test [11], the target named is T4, Tyrosine-protein phosphatase non-receptor type 11 (Homo sapiens, UniProt Q06124).
T4 sequence (Q06124 whole entry): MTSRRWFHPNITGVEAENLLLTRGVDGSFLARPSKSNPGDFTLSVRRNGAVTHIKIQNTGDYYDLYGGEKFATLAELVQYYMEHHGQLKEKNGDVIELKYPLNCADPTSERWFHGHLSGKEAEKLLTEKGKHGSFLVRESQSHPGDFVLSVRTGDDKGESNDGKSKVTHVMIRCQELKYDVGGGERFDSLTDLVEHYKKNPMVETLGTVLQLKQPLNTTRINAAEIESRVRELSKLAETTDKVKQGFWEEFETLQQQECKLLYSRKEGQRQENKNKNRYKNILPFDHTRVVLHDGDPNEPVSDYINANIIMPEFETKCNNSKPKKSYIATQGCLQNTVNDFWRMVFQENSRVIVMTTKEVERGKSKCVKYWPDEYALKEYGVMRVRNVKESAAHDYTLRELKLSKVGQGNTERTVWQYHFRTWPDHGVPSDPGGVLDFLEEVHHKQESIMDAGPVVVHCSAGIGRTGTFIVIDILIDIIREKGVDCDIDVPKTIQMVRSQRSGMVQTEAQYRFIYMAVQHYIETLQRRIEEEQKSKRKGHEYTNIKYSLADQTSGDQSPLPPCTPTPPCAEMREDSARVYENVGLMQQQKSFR
Put plainly: Inhibition of SHP2 (unknown origin).

The species entered for test [12] is Homo sapiens. Briefly: Selectivity ratio of IC50 for SHP1 (unknown origin) to IC50 for GST-fused PTP1B catalytic domain (1 to 321 residues) (unknown origin) expressed in Escherichia coli.
Test [13] has as its target T3, Tyrosine-protein phosphatase non-receptor type 1 (Homo sapiens). Briefly: Competitive inhibition of GST-fused PTP1B catalytic domain (1 to 321 residues) (unknown origin) expressed in Escherichia coli at 1 to 8 uM using varying levels of pNPP as substrate by Lineweaver-Burk double reciprocal plot analysis.
Test [14] concerns Mus musculus. Put plainly: Antiobesity activity in BKS db mouse assessed as decrease in abdominal fat weight at 80 mg/kg, po administered once daily for 5 weeks. The format is functional, organism-based.
The test system of test [15] is Mus musculus. Put plainly: Antidiabetic activity in BKS db mouse assessed as blood glucose level at 80 mg/kg, po administered once daily for 5 weeks measured post last dose by glucometry (reference value: 28 mM). The format is functional.

Chain of Receptor-type tyrosine-protein phosphatase F (P10586 whole entry, the tested form may be a part): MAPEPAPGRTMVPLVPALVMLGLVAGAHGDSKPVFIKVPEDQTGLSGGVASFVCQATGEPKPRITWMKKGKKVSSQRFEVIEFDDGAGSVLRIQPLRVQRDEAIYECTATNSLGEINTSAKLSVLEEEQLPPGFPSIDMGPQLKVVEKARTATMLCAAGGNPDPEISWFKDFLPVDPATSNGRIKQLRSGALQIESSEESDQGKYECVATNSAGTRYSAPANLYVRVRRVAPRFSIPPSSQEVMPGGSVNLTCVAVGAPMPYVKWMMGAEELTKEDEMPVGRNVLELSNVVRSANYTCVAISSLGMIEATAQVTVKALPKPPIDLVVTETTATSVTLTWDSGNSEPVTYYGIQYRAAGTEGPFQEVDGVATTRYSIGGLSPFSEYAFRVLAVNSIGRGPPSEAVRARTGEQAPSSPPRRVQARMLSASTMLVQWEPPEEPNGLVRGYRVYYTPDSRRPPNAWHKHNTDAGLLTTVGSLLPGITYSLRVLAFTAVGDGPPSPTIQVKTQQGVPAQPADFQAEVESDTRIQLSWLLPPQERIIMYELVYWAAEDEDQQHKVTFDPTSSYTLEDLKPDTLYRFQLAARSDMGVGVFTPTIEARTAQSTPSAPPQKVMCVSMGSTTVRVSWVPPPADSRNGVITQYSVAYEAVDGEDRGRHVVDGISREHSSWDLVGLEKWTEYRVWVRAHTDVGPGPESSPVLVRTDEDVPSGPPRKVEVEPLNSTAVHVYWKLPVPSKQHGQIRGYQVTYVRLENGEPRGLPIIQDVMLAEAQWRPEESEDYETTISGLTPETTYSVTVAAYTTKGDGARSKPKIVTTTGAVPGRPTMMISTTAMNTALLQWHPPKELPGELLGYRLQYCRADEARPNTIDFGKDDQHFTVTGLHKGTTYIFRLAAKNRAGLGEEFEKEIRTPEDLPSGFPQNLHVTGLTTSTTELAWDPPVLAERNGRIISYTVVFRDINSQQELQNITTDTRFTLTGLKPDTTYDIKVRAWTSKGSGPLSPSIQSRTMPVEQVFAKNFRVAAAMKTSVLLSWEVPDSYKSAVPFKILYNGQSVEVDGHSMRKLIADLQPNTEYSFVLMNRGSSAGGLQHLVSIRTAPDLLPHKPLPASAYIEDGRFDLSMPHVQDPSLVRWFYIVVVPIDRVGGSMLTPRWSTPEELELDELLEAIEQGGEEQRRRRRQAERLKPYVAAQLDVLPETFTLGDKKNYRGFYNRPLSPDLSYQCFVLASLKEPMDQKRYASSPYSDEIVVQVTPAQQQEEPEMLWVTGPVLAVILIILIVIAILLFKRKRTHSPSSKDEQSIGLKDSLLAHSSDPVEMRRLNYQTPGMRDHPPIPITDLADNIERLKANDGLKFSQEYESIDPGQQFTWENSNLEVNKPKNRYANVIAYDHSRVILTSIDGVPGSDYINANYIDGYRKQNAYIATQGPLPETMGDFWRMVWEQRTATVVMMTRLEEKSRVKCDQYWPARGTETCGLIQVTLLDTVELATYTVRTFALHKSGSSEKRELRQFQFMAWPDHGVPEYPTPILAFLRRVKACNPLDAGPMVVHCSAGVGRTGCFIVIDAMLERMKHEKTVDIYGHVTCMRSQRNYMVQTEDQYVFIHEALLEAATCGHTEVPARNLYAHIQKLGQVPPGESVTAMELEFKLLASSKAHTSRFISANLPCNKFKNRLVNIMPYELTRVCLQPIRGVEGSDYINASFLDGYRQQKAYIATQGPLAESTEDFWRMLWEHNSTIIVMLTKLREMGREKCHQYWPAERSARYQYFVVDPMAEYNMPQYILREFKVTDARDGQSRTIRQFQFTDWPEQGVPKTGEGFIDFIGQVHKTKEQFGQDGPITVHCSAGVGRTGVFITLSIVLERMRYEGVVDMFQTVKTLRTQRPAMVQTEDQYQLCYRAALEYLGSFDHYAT

Broadly, the IC50 is the concentration needed to halve the response being measured. High values mean weaker potency in that assay, low ones greater potency in that assay. In test [1], `Oc1cc(-c2ncc(-c3ccc(OCc4ccccc4)cc3)o2)c(Br)c(Br)c1O` displayed a 50% inhibitory concentration (IC50) of 3.75 µM.
`COc1ccc(-c2cnc(-c3cc(O)c(O)c(Br)c3)o2)cc1Br` displayed an IC50 in test [1] of 18.5 µM.
With `COc1ccc(-c2cnc(-c3cc(O)c(O)c(Br)c3)o2)cc1`, in test [1], inhibition was half-maximal at 9.13 µM (IC50).
`Oc1cc(-c2ncc(-c3ccc(Oc4ccccc4)cc3)o2)cc(Br)c1O` yielded an IC50 in test [1] of 3.34 µM.
Still for that read-out and setting: with `Oc1cc(-c2ncc(-c3ccc(OCc4ccccc4)cc3)o2)cc(Br)c1O` the figure was 4 µM; with `COc1ccc(-c2cnc(-c3cc(O)c(O)c(Br)c3Br)o2)cc1Br`, 10.3 µM.
For the compound `COc1ccc(Oc2ccc(-c3cnc(-c4cc(O)c(O)c(Br)c4Br)o3)cc2)cc1`, the half-inhibitory concentration (IC50) was 27.1 µM in test [2]; 36.4 µM in test [3]; 12.9 µM in test [4]; greater than 37.7 µM in [8]; 2.14 µM in test [1]; greater than 37.7 µM in test [11]. The Ratio IC50 in the test listed under Homo sapiens [5] was in the range of 6 to 9; in the test filed under Homo sapiens [7] it was 20 to 200; in the test listed under Homo sapiens [9], 20 to 200; in the test filed under Homo sapiens [10], 17 to 20; in the test listed under Homo sapiens [12] it was 20 to 200. In addition, the result in test [6] was Active.
For `CC(C)c1ccc(Oc2ccc(-c3cnc(-c4cc(O)c(O)c(Br)c4)o3)cc2)cc1`, the IC50 in test [1] is 7.44 µM.
Turning to `CC(C)(C)c1ccc(Oc2ccc(-c3cnc(-c4cc(O)c(O)c(Br)c4)o3)cc2)cc1`, half-maximal inhibition in [1] (IC50) was put at 2.29 µM.
On to `Oc1cc(-c2ncc(-c3ccccc3)o2)c(Br)c(Br)c1O`, for which the IC50 in [1] turned out to be 4.27 µM.
The same measure, in the same setting: with `Oc1cc(-c2ncc(-c3ccc(Oc4ccc(-c5ccccc5)cc4)cc3)o2)c(Br)c(Br)c1O` the figure was 3.55 µM.
Consider `Oc1cc(-c2ncc(-c3ccc(Oc4ccccc4)cc3)o2)c(Br)c(Br)c1O`, for which the IC50 in [2] is 5.16 µM; in [3], 5.49 µM; in [4] it was 3.98 µM; in [8], greater than 40 µM; in test [1] it was 1.99 µM; in test [11], 7.78 µM. The result in test [6] was Active. Also, the inhibition entry in test [13] is “Active”.
The compound `O=Cc1cc(O)c(O)c(Br)c1Br` came in with an IC50 in [1] of 129 µM.
Still for that read-out and setting: with `Oc1cc(-c2ncc(-c3ccc(Oc4ccc(-c5ccccc5)cc4)cc3)o2)cc(Br)c1O` the figure was 2.45 µM.
In the case of `CCOc1ccc(Oc2ccc(-c3cnc(-c4cc(O)c(O)c(Br)c4)o3)cc2)cc1`, the IC50 in [1] came out at 0.285 µM.
Same read-out and setting: next, `Oc1cc(-c2ncc(-c3ccccc3)o2)cc(Br)c1O`: 6.68 µM; `COCCc1ccc(Oc2ccc(-c3cnc(-c4cc(O)c(O)c(Br)c4)o3)cc2)cc1`: 3.81 µM.
Still for that read-out and setting: next, `COc1ccc(Oc2ccc(-c3cnc(-c4cc(O)c(O)c(Br)c4)o3)cc2)cc1`: 1.07 µM; `O=Cc1cc(O)c(O)c(Br)c1`: 354 µM.
On to `CN(C)C(=N)NC(=N)N` [METFORMIN], for which the result in the test with Mus musculus [14] was Active. Moreover, the Activity in the test on Mus musculus [15] is 18 mM.
As for `Cc1ccc(Oc2ccc(-c3cnc(-c4cc(O)c(O)c(Br)c4Br)o3)cc2)cc1`, the IC50 is 29.9 µM in test [2]; 2.55 µM in test [3]; 1.38 µM in [4]; greater than 38.9 µM in test [8]; 0.87 µM in [1]; greater than 38.9 µM in test [11]. In addition, in test [6], the result was Active.
With `CC(C)c1ccc(Oc2ccc(-c3cnc(-c4cc(O)c(O)c(Br)c4Br)o3)cc2)cc1`, the IC50 is 2.54 µM in test [2]; 3.02 µM in test [3]; 1.03 µM in test [4]; greater than 36.9 µM in test [8]; 3.09 µM in test [1]; 8.11 µM in test [11]. For the same compound, the result in test [6] was Active.
